MEKK2 mut-MEK5: signal of MEK5 binding to mutant human MEKK2 PB1 domain; actives 0.35% (n = 290,000); percent response, % at 10 µM; AID 1530; bead flow cytometry, Alexa488-MEK5 binding to MEKK2 mutant; in the data active = percent response above about 24%, passing the limit was not always enough
MEKK3 PB1 HTS: modulators (inhibitors or enhancers) of MEK5 binding to human MEKK3 PB1 domain; Q99759; AID 1529; actives 1.4% (n = 290,000); binding response (% of control), % at 10 µM; bead-based flow cytometry, Alexa488-MEK5 binding to MEKK3; actives lie on both sides; 0 = blocked by unlabeled MEK5, 100 = vehicle;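 active = binding response more than 3 SD above or below the average of its plate-row segment, actives on both sides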;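 note: Alexa488 bead fluorescence after subtracting the streptavidin-only scavenger bead signal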
Target sequence (Q99759 whole entry, looked up, the tested form may be a part): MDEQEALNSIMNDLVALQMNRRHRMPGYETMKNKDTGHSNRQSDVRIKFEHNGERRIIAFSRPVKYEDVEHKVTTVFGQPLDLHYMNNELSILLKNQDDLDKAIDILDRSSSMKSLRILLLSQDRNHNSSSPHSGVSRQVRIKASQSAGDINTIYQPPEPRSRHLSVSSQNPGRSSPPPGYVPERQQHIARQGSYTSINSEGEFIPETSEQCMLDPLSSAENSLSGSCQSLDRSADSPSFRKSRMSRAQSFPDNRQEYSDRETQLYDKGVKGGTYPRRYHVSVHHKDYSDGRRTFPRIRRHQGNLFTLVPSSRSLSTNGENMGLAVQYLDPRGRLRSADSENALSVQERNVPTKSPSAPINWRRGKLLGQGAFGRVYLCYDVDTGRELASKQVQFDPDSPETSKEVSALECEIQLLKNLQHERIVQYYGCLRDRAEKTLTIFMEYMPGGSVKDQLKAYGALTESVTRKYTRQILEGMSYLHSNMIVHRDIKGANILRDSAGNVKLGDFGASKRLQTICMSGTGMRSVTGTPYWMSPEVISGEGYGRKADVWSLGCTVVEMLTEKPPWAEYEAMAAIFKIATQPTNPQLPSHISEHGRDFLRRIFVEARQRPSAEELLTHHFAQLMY
Lipid droplet: hepatic lipid droplet formation modulation | AML12 mouse hepatocytes, oleate lipid droplets, BODIPY imaging | actives 0.4% (n = 240,000) | inhibition, % at 6.5 µM;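 active = lipid droplet intensity inhibited by at least 50%, with more than 500 cells counted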
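Technique: fluorescence imaging, 20x objective, two fields per well / Assay system: AML12 hepatocytes (mouse) / Measure: % inhibition of lipid droplet signal / Doses: 6.5 µM single-point dosing / Incubation: overnight exposure / Reagent: 100 µM oleic acid challenge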
MEKK2wt PB1 HTS: raises or lowers MEK5 binding to wildtype human MEKK2 PB1 domain; Q9Y2U5; bead flow cytometry, Alexa488-MEK5 binding to MEKK2 WT; actives lie on both sides; binding response (% of control), % at 10 µM; actives 1.1% (n = 290,000); in the data active = binding response below about 67% or above about 130%
* hit, by the source's call; . = not tested or not shown; [ ] = remark or other dose. Rows were chosen to be rich in hits. Some 2.6% of all compounds tested hit in one or more screens of this group.

SMILES	MEKK2 mut-MEK5	MEKK3 PB1 HTS	Lipid droplet	MEKK2wt PB1 HTS
COC(=O)c1sc2cc([N+](=O)[O-])cc(SCC(C)C)c2c1N	7	99	56*	9.0*
COc1cc(/C=N/NC(=O)Cn2ccc(C(F)(F)F)n2)cc(OC)c1OC	-3	102	-5	100
COc1ccc(CCN(C)C2CCCN(C(=O)Cn3cnnn3)C2)cc1OC (stereo not drawn)	-2	102	1	104
Cc1nn(S(=O)(=O)c2ccccc2)c(C)c1S(=O)(=O)N1CCC(C)CC1	5	105	7	105
O=C(NCC1CCN(Cc2ccc(Cl)cc2)CC1)C1CCCN(c2ncnc3c2nc2n3CCCCC2)C1 (stereo not drawn)	25*	107	-2	132
COc1cc(CN2CCN(c3cccc(C)c3C)CC2)cc([N+](=O)[O-])c1O	242*	91	6	212*
CN1CCN(CCCNC(=O)c2ccc(/C=C3\Oc4ccccc4N(Cc4ccccc4F)C3=O)cc2)CC1	29*	104	-7	159*
CC(=O)Nc1c2c(nn1-c1ccc(F)cc1)CSC2	7	102	16	107
Cc1cc(NC(=O)c2cc([N+](=O)[O-])cc([N+](=O)[O-])c2)n(-c2ccccc2)n1	8	103	11	30*
Nc1ccc(-c2cc(N)n(-c3ccccc3)n2)cc1	0	101	.	101
O=C(C1CCN(Cc2ccc(Cl)cc2)CC1)N1CCN(C(c2ccccc2)c2ccccc2)CC1	49	106	-45	145*
CCOc1ccc(NCc2cccn2-c2nnc(N3CCC(C(=O)NCCCN4C(C)CCCC4C)CC3)s2)cc1 (stereo not drawn)	25*	107	-15	152*
CN(C)C(=O)CCSc1nnc(-c2ccco2)o1	-2	95	7	94
COC(=O)CCC(=O)OC1(C)C(=O)C2=CN(Cc3ccccc3)C(c3ccc(OC)cc3)=CC2=C(Br)C1=O (stereo not drawn)	-4	90	.	-6.0*
CC1CCN(CCCNC(=O)c2cc3c(s2)-c2ccccc2OC3)CC1	11	104	9	134*
CCN(CC)CC#CCC(C)(c1ccccc1)c1ccccc1	8	107	.	112
CCN(CC)CC(=O)Nc1ccc(-c2nc3cc(NC(=O)CN(CC)CC)ccc3o2)cc1	15	109	3	122
CN(C)S(=O)(=O)c1ccc(C(=O)OCC(=O)Nc2sc3c(c2C#N)CCCCC3)cc1	3	108	2	103
Cc1ccc(C)c(OCc2cc(C(=O)NC3CCN(Cc4ccccc4)CC3)no2)c1	11	106	-27	135*
CCCN1C/C(=C/c2ccc3c(c2)OCO3)C(=O)/C(=C/c2ccc3c(c2)OCO3)C1	1	136*	-28	109
O=C(NC1CCCCC1)N(C1=NCCCCC1)c1ccc(Br)cc1	4	106	-13	15*
Cc1cc(-c2csc(NCc3ccccc3)n2)c(C)n1C	1	84	9	-10*
CCN(CC)c1ccc(NC(=O)C2=CCN(S(=O)(=O)c3ccc(F)cc3)CC2)c(C)c1	-4	94	-3	95
CCC(=O)N(CCc1ccccc1)Cc1cc2cccc(C)c2[nH]c1=O	1	102	-6	101
Cc1cc2cc(CNC(=O)Cc3ccc([N+](=O)[O-])cc3)ccc2n1C	-9	92	-13	88
SMILES	MEKK2 mut-MEK5	MEKK3 PB1 HTS	Lipid droplet	MEKK2wt PB1 HTS
COc1ccc2[nH]c(=O)c(CN(Cc3cccs3)C(=S)Nc3ccccc3)cc2c1	-1	100	2	-1.0*
O=C(CC1CCCC1)Nc1ccc2c(c1)CCC2	5	103	.	104
Cc1[nH]c2ccc(C(=O)NCCCN3CCCCCC3)cc2c1C	27*	107	-4	173*
CC(N1CCOC1=O)S(=O)(=O)c1ccccc1 (stereo not drawn)	8	103	23	110
O=C(NCCC1=CCCCC1)C(=O)NCC(c1ccco1)N1CCN(c2ccc(F)cc2)CC1 (stereo not drawn)	-1	97	8	98
COc1ccc2cc(C(=O)NCCCN3CCCC3=O)[nH]c2c1	1	104	-6	100
Cc1ccc([N+](=O)[O-])c(OCCCN2CCC(Cc3ccccc3)CC2)c1	15	111	.	143*
CCOC(=O)CN1C(=O)N[C@@H](c2cccc(C(F)(F)F)c2)[C@@H](C(=O)OC)[C@H]1C	-2	101	.	98

Screens (PubChem BioAssay)
